The values that follow come from ChEMBL document CHEMBL1156267, “Studies of the synthesis of all stereoisomers of MG-132 proteasome inhibitors in the tumor targeting approach” (J Med Chem, 2010).

pIC50, pKi: −log10 of the molar value. Activity calls are given as the source filed them. The rule behind the calls is not given here. Square brackets hold non-standard residues; d marks the D form. Peptide text beside a SMILES is read from it. * marks the point of attachment. 1Nal = N[C@@H](Cc1cccc2ccccc12)C(=O)O; 2Nal = N[C@@H](Cc1ccc2ccccc2c1)C(=O)O; Cbz = O=C(OCc1ccccc1)*

Assay [1] can be described thus: Inhibition of 20S proteasome from human erythrocyte. The essentials: (§1)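 Substrates were Suc-Leu-Leu-Val-Tyr-AMC (chymotrypsin-like), Ac-Arg-Leu-Arg-AMC (trypsin-like) and Z-Leu-Leu-Glu-βNA (PGPH). Hydrolysis was read by fluorescence at ex 355 / em 460 nm against DMSO solvent controls.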
A short description of assay [2]: Inhibition of chymotrypsin-like activity of 20S proteasome from human erythrocyte. The essentials: as §1
Assay [3] in a line: Inhibition of peptidylglutamyl peptide hydrolyzing-like activity of 20S proteasome from human erythrocyte. Summed up:
as §1

A short description of assay [4]: Inhibition of trypsin-like activity of 20S proteasome from human erythrocyte. The essentials: as §1
Assay [5] relates to J558L. The assay is described as follows: Inhibition of proteasome in mouse J558L cell lysate assessed as cleavage of Suc-leu-leu-val-Tyr-AMC at 1000 nM after 30 mins. Further details: scale not given: the % may be the effect or the level left.
Assay [6] relates to EMT6. The assay is described as follows: Inhibition of proteasome in mouse EMT6 cell lysate assessed as cleavage of Suc-leu-leu-val-Tyr-AMC at 100 nM after 15 mins. Also on record: scale not given: the % may be the effect or the level left.
Assay [7] concerns J558L. The assay is described as follows: Inhibition of proteasome in mouse J558L cell lysate assessed as cleavage of Suc-leu-leu-val-Tyr-AMC at 100 nM after 60 mins. Also on record: scale not given: the % may be the effect or the level left.
Assay [8] concerns EMT6. Nature of the assay: Inhibition of proteasome in mouse EMT6 cell lysate assessed as cleavage of Suc-leu-leu-val-Tyr-AMC at 100 nM after 60 mins. Also on record: scale not given: the % may be the effect or the level left.
Assay [9] has as its system J558L. The assay is described as follows: Inhibition of proteasome in mouse J558L cell lysate assessed as cleavage of Suc-leu-leu-val-Tyr-AMC at 100 nM after 15 mins. Further details: scale not given: the % may be the effect or the level left.
Assay [10] relates to EMT6. The assay is described as follows: Inhibition of proteasome in mouse EMT6 cell lysate assessed as cleavage of Suc-leu-leu-val-Tyr-AMC at 1000 nM after 30 mins. Further details: scale not given: the % may be the effect or the level left.
For assay [11], the system named is J558L. Nature of the assay: Inhibition of proteasome in mouse J558L cell lysate assessed as cleavage of Suc-leu-leu-val-Tyr-AMC at 100 nM after 30 mins. Further details: scale not given: the % may be the effect or the level left.
In assay [12] the test system is EMT6. Nature of the assay: Inhibition of proteasome in mouse EMT6 cell lysate assessed as cleavage of Suc-leu-leu-val-Tyr-AMC at 1000 nM after 60 mins. Also on record: scale not given: the % may be the effect or the level left.
The test system of assay [13] is J558L. Nature of the assay: Inhibition of proteasome in mouse J558L cell lysate assessed as cleavage of Suc-leu-leu-val-Tyr-AMC at 1000 nM after 15 mins. Further details: scale not given: the % may be the effect or the level left.
Assay [14] deals with EMT6. The assay is described as follows: Inhibition of proteasome in mouse EMT6 cell lysate assessed as cleavage of Suc-leu-leu-val-Tyr-AMC at 100 nM after 30 mins. Also on record: scale not given: the % may be the effect or the level left.
Assay [15] has as its system EMT6. Nature of the assay: Inhibition of proteasome in mouse EMT6 cell lysate assessed as cleavage of Suc-leu-leu-val-Tyr-AMC at 1000 nM after 15 mins. Also on record: scale not given: the % may be the effect or the level left.
The test system of assay [16] is J558L. Nature of the assay: Inhibition of proteasome in mouse J558L cell lysate assessed as cleavage of Suc-leu-leu-val-Tyr-AMC at 1000 nM after 60 mins. Further details: scale not given: the % may be the effect or the level left.
The test system of assay [17] is J558L. The assay is described as follows: Cytotoxicity against mouse J558L cells after 24 hrs by MTT assay. Type of assay: functional, cell-based. Summed up:
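Murine J558L myeloma cells grown in RPMI-1640 with 10% heat-inactivated FCS, antibiotics, 2-mercaptoethanol and 2 mM L-glutamine. Cells were seeded at 3 × 10³ per well and compounds were added the next day. MTT at 1 mg/mL was present for the last 4 h. Cells were lysed in SDS/DMF buffer at pH 4.7 overnight and read at 570 nm. Viability is (A_e − A_b)×100/(A_c − A_b), relative to medium-only cultures.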
(Formazan colour is commonly taken as a measure of viable cells.)

Assay [18] deals with EMT6. The assay is described as follows: Cytotoxicity against mouse EMT6 cells after 24 hrs by crystal violet staining.

`CC(C)C[C@@H](C=O)NC(=O)[C@H](Cc1cccc2ccccc12)NC(=O)[C@H](Cc1ccc2ccccc2c1)NC(=O)OCc1ccccc1` (Cbz-[2Nal]-[1Nal]-Leu-aldehyde): the pKi in [1] was 10.82.
For `CC(C)C[C@@H](C=O)NC(=O)[C@H](CC(C)C)NC(=O)[C@H](CC(C)C)NC(=O)OCc1ccccc1` (stereo in doubt) [MG-132], the pIC50 in [2] was 5.26; in [3], < 4.00; in assay [4] it was < 4.00.
Turning to `CC(C)CC(NC(=O)[C@@H](CC(C)C)NC(=O)OCc1ccccc1)C(=O)N[C@H](C=O)CC(C)C` (stereo in doubt) [listing 1 of 2 here], the pIC50 is 5.75 in assay [2] and 4.76 in assay [3].
In the case of `CC(C)CC(NC(=O)[C@@H](CC(C)C)NC(=O)OCc1ccccc1)C(=O)N[C@H](C=O)CC(C)C` (single isomer, unassigned; (+)) [listing 1 of 2 here], the Activity in assay [5] came out at 117%; in assay [6] it was 97%; in assay [7] it was 123%; in assay [8], 95%; in assay [9] it was 115%; in [10], 100%. In addition, the Activity in [11] came to 118%; in assay [12] it was 99%; in [13], 114%; in assay [14], 95%; in assay [15] it was 104%; in assay [16], 121%.
Regarding `CC(C)C[C@@H](C=O)NC(=O)[C@H](CC(C)C)NC(=O)[C@H](CC(C)C)NC(=O)OCc1ccccc1` (stereo in doubt; 2), the Activity in [5] is 25%; in [6] it was 20%; in [7] it was 60%; in [8] it was 35%; in assay [9], 32%; in assay [10] it was 14%. In addition, the Activity was 44% in assay [11]; 19% in [12]; 15% in assay [13]; 25% in assay [14]; 12% in [15]; 44% in assay [16].
Turning to `CC(C)CC(NC(=O)[C@H](CC(C)C)NC(=O)OCc1ccccc1)C(=O)N[C@@H](C=O)CC(C)C` (stereo in doubt; (-)) [listing 1 of 2 here], the Activity in [5] came to 64%; in assay [6], 95%; in assay [7], 94%; in assay [8], 91%; in [9], 92%; in assay [10] it was 46%. The Activity in assay [11] is 93%; in assay [12] it was 53%; in assay [13], 55%; in assay [14], 91%; in assay [15], 44%; in [16], 77%.
For the compound `CC(C)C[C@H](NC(=O)[C@H](Cc1ccccc1)NC(=O)c1cnccn1)B(O)O` [BORTEZOMIB], the negative-log Ki (pKi) in assay [1] is 9.21.
Regarding `CC(C)C[C@H](C=O)NC(=O)[C@@H](CC(C)C)NC(=O)[C@@H](CC(C)C)NC(=O)OCc1ccccc1`, the Activity in assay [5] came out at 66%; in assay [6] it was 90%; in [7] it was 89%; in [8], 91%; in assay [9] it was 87%; in assay [10], 70%. For the same compound, the Activity in [11] was found to be 89%; in assay [12], 78%; in assay [13], 58%; in [14] it was 90%; in assay [15] it was 62%; in [16], 71%. For the same compound, the pIC50 in assay [2] is 5.01; in [3] it was 4.95; in [4] it was < 4.00.
For `CC(C)C[C@@H](C=O)NC(=O)[C@H](CC(C)C)NC(=O)[C@H](CC(C)C)NC(=O)OCc1ccccc1` (stereo in doubt), the Activity in assay [5] is 72%; in assay [6] it was 71%; in assay [7] it was 95%; in assay [8], 86%; in assay [9], 84%; in assay [10], 37%. Besides, the Activity turned out to be 91% in assay [11]; 50% in assay [12]; 71% in assay [13]; 77% in [14]; 29% in assay [15]; 74% in assay [16].
Turning to `CC(C)CC(NC(=O)[C@@H](CC(C)C)NC(=O)OCc1ccccc1)C(=O)N[C@H](C=O)CC(C)C` (stereo in doubt) [listing 2 of 2 here], the Activity in assay [5] worked out at 40%; in assay [6], 87%; in assay [7] it was 82%; in [8] it was 84%; in [9], 71%; in [10], 61%. Further, the Activity in assay [11] is 77%; in assay [12], 67%; in assay [13] it was 30%; in assay [14], 85%; in assay [15] it was 61%; in assay [16], 53%.
Regarding `CC(C)C[C@H](NC(=O)[C@@H](CC(C)C)NC(=O)OCc1ccccc1)C(=O)N[C@@H](C=O)CC(C)C`, the Activity came to 96% in assay [5]; 112% in assay [7]; 100% in [9]; 110% in assay [11]; 102% in [13]; 99% in [16]. Moreover, the pIC50 in [2], in [3] and in assay [4] was < 4.00 throughout.
`CC(C)CC(NC(=O)[C@H](CC(C)C)NC(=O)OCc1ccccc1)C(=O)N[C@@H](C=O)CC(C)C` (stereo in doubt; (+)) [listing 1 of 2 here]: the pIC50 in assay [2], in assay [3] and in assay [4] was < 4.00 each time.
Regarding `CC(C)CC(NC(=O)[C@H](CC(C)C)NC(=O)OCc1ccccc1)C(=O)N[C@@H](C=O)CC(C)C` (stereo in doubt; (-)) [listing 2 of 2 here], the pIC50 is 6.01 in assay [2], 4.64 in assay [3] and 4.04 in assay [4].
The matching figures for `CC(C)CC(NC(=O)[C@@H](CC(C)C)NC(=O)OCc1ccccc1)C(=O)N[C@H](C=O)CC(C)C` (single isomer, unassigned; (+)) [listing 2 of 2 here]: < 4.00, < 4.00 and < 4.00.
Take `CC(C)C[C@@H](C=O)NC(=O)[C@@H](CC(C)C)NC(=O)[C@H](CC(C)C)NC(=O)OCc1ccccc1`: the result in assay [17] and in assay [18] was inactive. Further, the Activity in [5] was 21%; in assay [6], 17%; in [7], 50%; in [8], 31%; in [9], 25%; in assay [10], 7%. Also, the Activity in [11] was determined as 36%; in [12], 13%; in assay [13] it was 11%; in assay [14], 22%; in assay [15], 5%; in assay [16], 38%. Further, the results for the pIC50 in [2], in assay [3] and in assay [4] were 6.66, 5.53 and 4.46, respectively.
As for `CC(C)C[C@@H](C=O)NC(=O)[C@H](CC(C)C)NC(=O)[C@H](CC(C)C)NC(=O)OCc1ccccc1` (stereo in doubt; 2) [MG-132], the values for the pIC50 in [2], in [3] and in assay [4] were 6.05, 5.24 and 3.98, respectively. Also, the pKi in [1] was 8.40.
As to `CC(C)CC(NC(=O)[C@H](CC(C)C)NC(=O)OCc1ccccc1)C(=O)N[C@@H](C=O)CC(C)C` (stereo in doubt; (+)) [listing 2 of 2 here], the Activity in [5] amounted to 106%; in [6] it was 110%; in [7] it was 107%; in assay [8], 99%; in assay [9], 104%; in assay [10] it was 111%. The Activity in [11] came out at 105%; in [12], 106%; in assay [13] it was 107%; in assay [14], 103%; in assay [15], 118%; in assay [16] it was 106%.

A word on the pKi: it is the Ki on a negative log10 scale, so that one unit is a factor of ten. The term pIC50 denotes −log10 of the IC50, conventionally taken in molar units.
